Legend:
[1] = target: T1, Broad substrate specificity ATP-binding cassette transporter ABCG2 (Homo sapiens, UniProt Q9UNQ0); test: Inhibition of ABCG2
T1 sequence (Q9UNQ0 whole entry): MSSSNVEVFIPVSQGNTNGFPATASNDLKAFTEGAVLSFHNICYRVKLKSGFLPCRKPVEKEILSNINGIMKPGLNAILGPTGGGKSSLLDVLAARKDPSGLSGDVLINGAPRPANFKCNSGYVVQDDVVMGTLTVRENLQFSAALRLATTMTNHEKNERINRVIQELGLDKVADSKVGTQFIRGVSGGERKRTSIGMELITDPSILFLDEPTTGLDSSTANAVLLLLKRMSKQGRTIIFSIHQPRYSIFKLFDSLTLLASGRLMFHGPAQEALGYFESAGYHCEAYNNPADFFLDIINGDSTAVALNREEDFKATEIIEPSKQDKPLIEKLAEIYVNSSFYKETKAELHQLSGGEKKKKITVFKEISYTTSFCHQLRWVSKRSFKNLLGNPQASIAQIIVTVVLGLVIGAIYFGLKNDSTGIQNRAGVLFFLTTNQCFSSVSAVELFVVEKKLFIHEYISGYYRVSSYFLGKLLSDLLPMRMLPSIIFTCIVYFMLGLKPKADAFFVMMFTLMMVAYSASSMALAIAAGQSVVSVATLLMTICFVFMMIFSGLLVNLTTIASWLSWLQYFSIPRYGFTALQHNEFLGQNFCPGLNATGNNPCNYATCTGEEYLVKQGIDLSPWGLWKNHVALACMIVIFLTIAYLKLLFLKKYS

[2] = target: T2, ATP-dependent translocase ABCB1 (Homo sapiens, UniProt P08183); test: Inhibition of ABCB1
ABCG2 = target: T3, ABCG2 (Homo sapiens, UniProt Q9UNQ0); test: Inhibition of ABCG2 in human Caco-2 cells assessed as [3H]mithoxatrone accumulation at 100 uM; format: cell-based; conditions: probe [3H]mithoxatrone
T3 sequence (Q9UNQ0 whole entry): T1 sequence (Q9UNQ0 whole entry)
In short: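 Caco-2 monolayers grown 21 days (TEER >800 Ω × cm²). 20 nM [3H]mitoxantrone added basolaterally with or without compound at 100 µM, 120 min at 37 °C. Apical appearance measured by scintillation counting. Result is % inhibition from the radioactivity difference with and without compound.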

Caco-2 = test: Ratio of apparent permeability from basolateral to apical over apical to basolateral side of human Caco-2 cells after 120 mins by UV-visible spectroscopy; conditions: caco-2, 2 h
[3] = target: T2, ATP-dependent translocase ABCB1; test: Inhibition of ABCB1 transfected in MDCK cells assessed as increase in calcein-AM accumulation; format: cell-based
[4] = target: T4, 5-hydroxytryptamine receptor 1A (Homo sapiens, UniProt P08908); test: Displacement of [3H]8-OH-DPAT from human cloned 5-HT1A receptor expressed in human HeLa cells; format: cell-based
T4 sequence (P08908 whole entry): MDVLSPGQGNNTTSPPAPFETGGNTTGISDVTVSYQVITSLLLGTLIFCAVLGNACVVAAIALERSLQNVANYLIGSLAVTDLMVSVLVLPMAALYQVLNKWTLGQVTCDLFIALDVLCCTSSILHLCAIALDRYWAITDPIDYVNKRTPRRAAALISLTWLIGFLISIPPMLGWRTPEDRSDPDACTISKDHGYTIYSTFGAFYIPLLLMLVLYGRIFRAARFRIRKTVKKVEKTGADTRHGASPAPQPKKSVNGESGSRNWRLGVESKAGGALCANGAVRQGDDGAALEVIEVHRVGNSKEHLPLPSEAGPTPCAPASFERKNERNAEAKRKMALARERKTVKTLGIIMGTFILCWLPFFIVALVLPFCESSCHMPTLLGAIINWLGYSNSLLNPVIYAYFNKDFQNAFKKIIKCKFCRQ
In short: (§1)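 Compounds at 0.1 nM–10 µM in 50 mM Tris-HCl pH 7.4, 5 mM MgSO4, 120 min at 37 °C. Filtered on PEI-soaked GF/C. Nonspecific binding with 10 µM 8-OH-DPAT. […] Mean of three experiments, triplicate samples.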

[5] = target: T2, ATP-dependent translocase ABCB1; test: Inhibition of ABCB1-mediated [3H]vinblastine transportation in human Caco-2 cells; format: cell-based
In short: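 Caco-2 monolayers grown 21 days (TEER >800 Ω × cm²). 20 nM [3H]vinblastine added to the basolateral side with or without compound (200 nM–400 µM) for 120 min at 37 °C. Appearance on the apical side measured by scintillation counting. IC50 from nonlinear fit. Mean of three experiments, triplicate samples.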

D(2) dopamine receptor [6] = target: T5, D(2) dopamine receptor (Homo sapiens, UniProt P14416); test: Displacement of [3H]spiroperidol from human cloned dopaminergic D2 receptor expressed in rat C6 cells; format: cell-based
[7] = target: T2, ATP-dependent translocase ABCB1; test: Inhibition of ABCB1 in human Caco-2 cells assessed as ATPase activation at 100 uM after 2 hrs; format: cell-based; conditions: caco-2, 2 h
In short: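 Caco-2 cells seeded at 2 × 10⁴ cells/well and held overnight at 37 °C, 5% CO2. Exposed to compound in complete medium for 2 h at 37 °C. Cells then lysed and ATP read by luciferase luminescence after 10 min dark adaptation. Tested at 100 µM; a positive response is reported as a percentage.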

[8] = target: T6, 5-hydroxytryptamine receptor 1A (Homo sapiens) (UniProt P08908); test: Displacement of [3H]8-OH-DPAT from human cloned 5-HT1A receptor expressed in human HeLa cells at 10 uM; format: cell-based; in short: as §1
T6 sequence (whole entry): T4 sequence (P08908 whole entry)

D(2) dopamine receptor [9] = target: T5, D(2) dopamine receptor; test: Displacement of [3H]spiroperidol from human cloned dopaminergic D2 receptor expressed in rat C6 cells at 10 uM; format: cell-based
In short: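 Buffer was 50 mM Tris, 10 mM MgCl2, 1 mM EDTA, pH 7.4. Incubated 60 min at 27 °C, then filtered on PEI-soaked GF/C. Nonspecific binding with 10 µM haloperidol.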

ABCB1 = ABCB1 (Homo sapiens, UniProt P08183); test: Activation of ABCB1 in human Caco-2 cells assessed as ATPase activation at 100 uM after 2 hrs
Chain of ABCB1 (P08183 whole entry): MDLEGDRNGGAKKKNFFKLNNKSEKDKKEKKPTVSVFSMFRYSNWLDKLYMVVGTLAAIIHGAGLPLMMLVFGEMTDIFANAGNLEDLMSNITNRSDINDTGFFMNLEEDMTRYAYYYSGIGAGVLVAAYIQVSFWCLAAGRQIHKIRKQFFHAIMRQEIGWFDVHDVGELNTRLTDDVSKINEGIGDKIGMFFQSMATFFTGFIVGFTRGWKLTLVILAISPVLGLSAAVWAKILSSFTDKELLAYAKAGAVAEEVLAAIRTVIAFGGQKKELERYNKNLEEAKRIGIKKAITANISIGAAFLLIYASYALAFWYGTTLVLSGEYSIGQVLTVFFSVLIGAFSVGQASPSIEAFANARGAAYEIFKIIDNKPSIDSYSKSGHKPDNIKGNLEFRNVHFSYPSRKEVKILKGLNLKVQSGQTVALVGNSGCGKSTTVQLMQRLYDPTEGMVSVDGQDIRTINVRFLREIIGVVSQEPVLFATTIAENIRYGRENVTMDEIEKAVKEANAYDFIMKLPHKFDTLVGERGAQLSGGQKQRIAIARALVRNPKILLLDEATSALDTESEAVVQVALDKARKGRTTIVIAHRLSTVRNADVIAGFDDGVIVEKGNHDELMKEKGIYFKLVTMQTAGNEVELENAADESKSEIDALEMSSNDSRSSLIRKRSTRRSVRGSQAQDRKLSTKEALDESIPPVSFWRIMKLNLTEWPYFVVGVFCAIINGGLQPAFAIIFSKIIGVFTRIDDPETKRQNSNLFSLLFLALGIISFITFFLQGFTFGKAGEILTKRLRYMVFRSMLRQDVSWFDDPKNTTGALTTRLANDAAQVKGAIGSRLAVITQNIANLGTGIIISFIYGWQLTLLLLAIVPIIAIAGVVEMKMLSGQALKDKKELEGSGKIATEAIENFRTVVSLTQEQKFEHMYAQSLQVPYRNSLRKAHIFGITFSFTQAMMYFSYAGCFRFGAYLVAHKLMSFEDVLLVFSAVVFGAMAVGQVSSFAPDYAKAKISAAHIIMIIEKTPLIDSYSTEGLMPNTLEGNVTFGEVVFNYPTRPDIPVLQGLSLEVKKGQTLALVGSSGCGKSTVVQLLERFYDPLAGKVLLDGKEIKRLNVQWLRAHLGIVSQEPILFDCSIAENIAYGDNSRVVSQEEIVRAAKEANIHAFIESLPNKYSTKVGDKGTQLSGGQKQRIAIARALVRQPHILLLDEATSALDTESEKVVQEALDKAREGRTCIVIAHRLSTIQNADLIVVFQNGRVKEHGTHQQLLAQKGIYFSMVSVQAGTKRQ

T2 sequence (P08183 whole entry): as above
T5 sequence (P14416 whole entry): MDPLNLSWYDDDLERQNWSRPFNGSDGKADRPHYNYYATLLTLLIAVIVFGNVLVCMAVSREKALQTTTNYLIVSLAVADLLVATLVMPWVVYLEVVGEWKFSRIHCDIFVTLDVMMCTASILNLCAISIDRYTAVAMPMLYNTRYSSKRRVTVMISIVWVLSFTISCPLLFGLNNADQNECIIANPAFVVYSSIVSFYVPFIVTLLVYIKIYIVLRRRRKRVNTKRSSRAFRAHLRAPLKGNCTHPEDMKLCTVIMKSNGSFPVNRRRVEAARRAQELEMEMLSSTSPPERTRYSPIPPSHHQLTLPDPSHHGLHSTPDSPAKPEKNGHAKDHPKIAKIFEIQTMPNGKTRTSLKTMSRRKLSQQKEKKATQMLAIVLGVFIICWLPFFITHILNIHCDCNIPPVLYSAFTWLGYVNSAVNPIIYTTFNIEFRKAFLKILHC

| SMILES | IC50 [1] [µM] | IC50 [2] [µM] | inhibition at 100 µM (ABCG2) [%] | Ratio (Caco-2) | IC50 [3] [µM] | Ki [4] [µM] | IC50 [5] [µM] | Ki (D(2) dopamine receptor [6]) [µM] | Activity [7] | inhibition [8] [%] | inhibition (D(2) dopamine receptor [9]) [%] | activation at 2 h, 100 µM (ABCB1) [%] |
| --- | --- | --- | --- | --- | --- | --- | --- | --- | --- | --- | --- | --- |
| COc1cccc(CCc2ccccc2OCc2cccc(OC)c2OC)c1 | 120 | – | – | – | – | – | – | – | – | – | – | – |
| COc1cccc(CCc2ccccc2NCc2cccc(OC)c2OC)c1 | 1.5 | 0.085 | – | – | – | – | – | – | – | – | – | – |
| COc1cccc(CCc2ccccc2OCCCCN2CCN(c3ncccn3)CC2)c1 | – | – | 16 | 8.2 | 1.17 | 0.558 | 0.2 | 0.854 | Not Active | – | – | – |
| COc1cccc(CCc2ccccc2OCCCCN2CCc3cc(OC)c(OC)cc3C2)c1 | – | – | – | 5.8 | 0.16 | > 5 | 0.19 | > 1 | Not Active | 18 | 40 | – |
| COc1cccc(CCc2ccccc2OCCCCCN2CCc3cc(OC)c(OC)cc3C2)c1 | – | – | – | 4.9 | 0.11 | > 5 | 0.35 | > 1 | – | 22 | 18 | 20 |
| COc1cccc(CCc2ccccc2OCCN2CCc3cc(OC)c(OC)cc3C2)c1 | – | – | – | 6.4 | 0.78 | > 5 | 0.75 | > 1 | – | 26 | 12 | 55 |
| COc1cccc(CCc2ccccc2OCCCN2CCc3cc(OC)c(OC)cc3C2)c1 | – | – | – | 4.3 | 0.09 | > 5 | 0.14 | > 1 | Not Active | 36 | 35 | – |
| COc1cccc(CCc2ccccc2NCc2ccc(OC)c(OC)c2)c1 | 0.5 | 0.18 | – | – | – | – | – | – | – | – | – | – |
| COc1cccc(CCc2ccccc2OCCCCN2CCN(c3cccc(C(F)(F)F)c3)CC2)c1 | – | – | 24 | 4.4 | 1.79 | > 5 | 0.75 | > 1 | Not Active | 36 | 27 | – |
| COc1cccc(CCc2ccccc2OCCCCCN2CCN(c3ccc(F)cc3)CC2)c1 | – | – | – | – | – | > 5 | – | 0.847 | – | 27 | – | 40 |
| COc1cccc(CCc2ccccc2OCCN2CCN(c3ccc(F)cc3)CC2)c1 | – | – | – | 2.2 | – | 0.783 | 10 | > 1 | – | – | 38 | 10 |
| COc1cccc(CCc2ccccc2OCCCCN2CCN(c3ccc(F)cc3)CC2)c1 | – | – | – | – | – | > 5 | – | 1.32 | – | 47 | – | 25 |
| COc1cccc(CCc2ccccc2OCCCCN2CCN(C)CC2)c1 | – | – | – | 6.3 | 4.78 | > 5 | 0.15 | > 1 | Not Active | 38 | 14 | – |
| COc1cccc(CCc2ccccc2OCc2ccc(OC)c(OC)c2)c1 | 150 | 0.65 | – | – | – | – | – | – | – | – | – | – |
| COc1cccc(CCc2ccccc2OCCCCCN2CCN(c3ccccc3OC)CC2)c1 | – | – | – | 5.2 | – | > 5 | 1.27 | > 1 | – | 14 | 35 | 15 |
| COc1cccc(CCc2ccccc2OCCN2CCN(C)CC2)c1 | – | – | – | 6.8 | 7.76 | > 5 | 0.8 | 0.178 | Not Active | 48 | – | – |
| COc1cccc(CCc2ccccc2OCCCN2CCc3ccccc3C2)c1 | – | – | – | 6.3 | 1.14 | 1.12 | 0.5 | 0.114 | Not Active | – | – | – |

Reference: ChEMBL document CHEMBL1140844, “2-[(3-Methoxyphenylethyl)phenoxy]-based ABCB1 inhibitors: effect of different basic side-chains on their biological properties” (J Med Chem, 2008)
